The source of these data is ChEMBL document CHEMBL1255391, “Rates and mechanisms of resistance development in Mycobacterium tuberculosis to a novel diarylquinoline ATP synthase inhibitor” (2010).

What all share (type): functional
For assay [1], the system named is Mycobacterium tuberculosis. The experiment in a line: Antimicrobial activity against drug-susceptible Mycobacterium tuberculosis isolate 6 expressing wild type atpE selected after 10 times MIC drug exposure. The gist of the method:
(§1)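 Each resistant mutant clone (one colony picked per independent fluctuation culture selected on drug agar) is suspended in PBS, sonicated and applied by 96-pin replicator. Nonselective and rifampin control plates are included. Plates are read after 4 weeks; MIC is the lowest concentration with no visible growth.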

The subject of assay [2] is Mycobacterium tuberculosis. Put plainly: Antimicrobial activity against drug-susceptible Mycobacterium tuberculosis H37Rv.
For assay [3], the system named is Mycobacterium tuberculosis. Put plainly: Antimicrobial activity against drug-susceptible Mycobacterium tuberculosis isolate 4 expressing wild type atpE selected after 10 times MIC drug exposure. The gist of the method: as §1
Assay [4] has as its system Mycobacterium tuberculosis. Put plainly: Antimicrobial activity against drug-susceptible Mycobacterium tuberculosis isolate 4 expressing wild type atpE and F0 operon selected after 10 times MIC drug exposure. A digest of the protocol:
as §1

The test system of assay [5] is Mycobacterium tuberculosis. The experiment in a line: Antimicrobial activity against drug-susceptible Mycobacterium tuberculosis isolate 6 expressing wild type atpE selected after 30 times MIC drug exposure. A digest of the protocol:
as §1

The subject of assay [6] is Mycobacterium tuberculosis. Put plainly: Antimicrobial activity against drug-susceptible Mycobacterium tuberculosis Mycobacterium tuberculosis H37Rv expressing wild type atpE and F0 operon selected after 10 times MIC drug exposure. The gist of the method:
as §1

The test system of assay [7] is Mycobacterium tuberculosis. Put plainly: Antimicrobial activity against drug-susceptible Mycobacterium tuberculosis H37Rv expressing wild type atpE selected after 10 times MIC drug exposure. A digest of the protocol:
as §1

The subject of assay [8] is Mycobacterium tuberculosis. Put plainly: Antimicrobial activity against drug-susceptible Mycobacterium tuberculosis H37Rv expressing wild type atpE selected after 30 times MIC drug exposure. The gist of the method: as §1

Each structure is given as a SMILES string. ≈ marks a conversion by molar mass, not a printed value.

For `COc1nc2ccc(Br)cc2cc1[C@@H](c1ccccc1)[C@@](O)(CCN(C)C)c1cccc2ccccc12` [BEDAQUILINE], the MIC (as a rule, the smallest concentration in the dilution series that meets the test's criterion for growth inhibition) was determined as 0.24 µg/mL (≈ 0.432 µM) in assay [1]; 0.03 µg/mL (≈ 0.054 µM) in assay [2]; 0.12 µg/mL (≈ 0.216 µM) in assay [3]; 0.3 µg/mL (≈ 0.54 µM) in assay [4]; 0.12 µg/mL (≈ 0.216 µM) in assay [5]; 0.48 µg/mL (≈ 0.864 µM) in assay [6]. Also, the minimal inhibitory concentration (MIC) in assay [7] came out at 0.48 µg/mL (≈ 0.864 µM); in assay [8], 0.24 µg/mL (≈ 0.432 µM).
